Screening results deposited in PubChem BioAssay by several laboratories.
A selection: hits, their analogues and other compounds. The true share with any hit is near 0.88%.
CCR6 antag = blocks CCL20-driven beta-arrestin recruitment at human CCR6. CHO-K1 CCR6 PathHunter beta-arrestin, luminescence, CCL20-stimulated. inhibition, % at 20 µM. P51684. AID 493098. actives 0.49% (n = 340,000);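 active = compounds whose inhibition of the agonist-driven luminescence signal at 20 µM reaches about 50%, limit read from the data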;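 also: cells stimulated with CCL20 at 14 nM final; plate controls were DMSO with CCL20 for no effect and DMSO without agonist for full effect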
Target sequence (P51684 whole entry, looked up): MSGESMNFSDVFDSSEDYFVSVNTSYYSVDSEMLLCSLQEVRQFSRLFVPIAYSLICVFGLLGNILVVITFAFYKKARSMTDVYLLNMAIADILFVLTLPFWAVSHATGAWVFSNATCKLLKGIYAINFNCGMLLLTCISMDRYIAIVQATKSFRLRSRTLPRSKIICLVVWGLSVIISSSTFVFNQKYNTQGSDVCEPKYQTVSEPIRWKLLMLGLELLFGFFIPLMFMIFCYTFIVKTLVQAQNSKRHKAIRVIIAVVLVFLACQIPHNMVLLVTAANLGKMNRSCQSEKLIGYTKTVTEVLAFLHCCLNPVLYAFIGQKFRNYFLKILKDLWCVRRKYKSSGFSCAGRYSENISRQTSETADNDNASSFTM
APJ agonist = APJ receptor agonism; CHO-K1 APJ PathHunter beta-arrestin, luminescence; 0% DMSO wells, 100% apelin; activation, % at 20 µM; actives 0.11% (n = 330,000);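 active = activation more than six SD over the plate average, tested at 20 µM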;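 also: 0% = DMSO alone and 100% = apelin-13 at 10 nM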
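Test system: CHO-K1 APJ beta-arrestin complementation cell line. Amount: cell density 1000 per well. Controls: DMSO negative, 10 nM Apelin-13 positive. Signal: luminescent beta-gal fragment complementation, chemiluminescent substrate. Read-out basis: agonist-driven arrestin binding to APJ. Timing: compound stimulation 90 min at 25 °C, detection 60 min.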
PKA-R2B act = activators of human PKA-R2B complex | actives 0.079% (n = 340,000) | AID 504700 | P22694+P31323 | PKA-R2B holoenzyme dissociation, Cy5-IP20 fluorescence polarization; R2B truncated from residue 108, S112A mutant; 0% DMSO only, 100% 113 µM cGMP | activation, % at 11.4 µM;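 active = activation above a cutoff set at the mean over all compounds plus 3 SD, cut at about 18% in these data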;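 also: higher means more holoenzyme dissociation and a rise in polarization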
CXCR6 inh = blocks human CXCR6 beta-arrestin recruitment; O00574; actives 0.36% (n = 360,000); inhibition, % at 20 µM; AID 602244; CHO-K1 PathHunter CXCR6 beta-arrestin, luminescence; in the data active = inhibition above about 34%, passing the limit was not always enough;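 also: antagonist mode with CXCL16 agonist at 10 nM final; 0% = 10 nM CXCL16 with DMSO and 100% = unstimulated wells without agonist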
APJ antag = APJ receptor antagonism; CHO-K1 APJ beta-arrestin complementation, luminescence; inhibition, % at 20 µM; actives 0.32% (n = 330,000); P35414;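 active = inhibition above about 40% at 20 µM, limit read from the data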;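 also: cells challenged with 10 nM apelin-13 agonist together with compound; plate controls were apelin-13 plus DMSO wells for no effect and DMSO wells lacking apelin-13 for full effect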
PKA-R1A act = activates the PKA-R1A holoenzyme complex; PKA-R1A dissociation, Cy5-IP20 fluorescence polarization; scaled: DMSO 0%, 113 µM cGMP 100%; actives 0.083% (n = 340,000); activation, % at 11.4 µM; P00514+P68181; AID 504707;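 active = percent activation above the mean of all tested compounds plus 3 SD, cut at about 19% in these data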;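 also: higher means more PKAc released from R1A so a rise in polarization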
R1A FP artifact = FP assay interference, PKA-R1A counter-screen; shares compounds with PKA-R1A act; Cy5-IP20 peptide alone, fluorescence polarization artifact counterscreen; actives 7% (n = 280); activation, % at 11.4 µM;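 active = mean activation over triplicate runs exceeds the adjusted cutoff derived for the parent primary screen, cut at about 19% in these data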;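 also: no PKA protein present so any polarization rise reflects compound interference; 0% = tracer peptide mix alone and 100% = mix with added PKA catalytic subunit; higher means stronger polarization artifact and likely false positive in parent screen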
PKA-R1A confirm = confirmation of PKA-R1A complex activators; shares compounds with PKA-R1A act; Cy5-IP20 fluorescence polarization, PKA-R1A holoenzyme dissociation; activation, % at 11.4 µM; actives 9% (n = 280); AID 504800;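 active = mean activation over replicate wells exceeds the adjusted hit threshold taken from the earlier primary screen, cut at about 20% in these data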;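 also: 0% = holoenzyme mix with DMSO only and 100% = cGMP-activated control wells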
* marks the source's active call; other numbers are inactive results; / = no result given.

SMILES	CCR6 antag	APJ agonist	PKA-R2B act	CXCR6 inh	APJ antag	PKA-R1A act	R1A FP artifact	PKA-R1A confirm
O=C(Cn1nnc2c(cnn2-c2ccccc2)c1=O)N1CCN(c2ccccc2F)CC1	14.6	-6.1	10.8	2.9	9.2	18.9*	3.2	0.7
O=C(OCc1ccccc1)N(CCF)c1cn(Cc2ccccc2)c(=O)n(Cc2ccccc2)c1=O	2.9	/	-8.0	-0.1	/	2.9	/	/
CC1C(=O)N(Cc2cn(CCC3OCCO3)nn2)CCS(=O)(=O)N1Cc1ccc(-c2ccc(F)cc2)cc1 (stereo not given)	/	/	-13.2	-5.9	/	19.7*	1.8	1.8
CC1(C(=O)NS(=O)(=O)c2ccc(C#N)cc2)CCN1C(=O)Cc1cc(F)ccc1F (stereo not given)	/	/	/	-1.9	/	/	/	/
CCCC[C@@H]1Cc2[nH][nH]c(=O)c2[C@H](c2cccc3ccccc23)O1	/	/	/	6.8	/	/	/	/
Cc1nc2cc(-c3ccc(Cl)cc3)nn2c(C)c1CCC(=O)NCc1ccco1	4.9	-1.4	9.9	-7.4	-14.6	25.2*	0.8	-1.6
COc1ccc(C(=O)NC(=S)Nc2ccc(N3CCN(C(C)=O)CC3)cc2)cc1[N+](=O)[O-]	43.7	-3.3	2.3	29.6	13.5	0.8	/	/
FC(F)(F)c1ccc(-c2cccc3c2C2CC3CCN2Cc2ccc3c(c2)OCO3)cc1 (stereo not given)	/	/	/	-3.8	/	/	/	/
Cc1cccc(OCCC(=O)OC(C)C(=O)Nc2ccc(Cl)cn2)c1 (stereo not given)	7.5	-4.5	-11.1	-4.3	-24.4	6.0	/	/
CCOC(=O)[C@]12CCC=C1N(Cc1ccc3c(c1)OCO3)C(=O)[C@H](CC(=O)NCCC(C)C)C2	/	/	/	-3.4	/	/	/	/
Cc1ccc(S(=O)(=O)NC(=O)NC(C)Cc2ccccc2)cc1 (stereo not given)	5.0	-3.4	2.4	-1.7	-4.2	22.1*	0.5	-1.4
Cc1c(Nc2nc(-c3ccc(Cl)cc3)cs2)c(=O)n(-c2ccccc2)n1C	0.8	-3.6	9.8	2.4	-13.0	0.4	/	/
Cc1cccc(NS(=O)(=O)c2ccc(Oc3ccccc3)cc2)n1	5.0	1.4	-5.4	12.2	1.9	19.5*	3.0	3.1
O=C(COc1ccc(Cl)cc1)NCc1nnc(SCC(=O)N2CCCC2)o1	12.1	0.8	-6.2	-2.8	-3.6	-3.7	/	/
CCOc1ccc(-c2nnn(CCC(=O)O)n2)cc1OC	2.3	-0.9	-6.9	0.0	-9.3	19.1*	1.4	-0.9
O=C(Nc1cccc(Cl)c1)Nc1nnc(-c2ccncc2)s1	-11.2	3.0	6.8	-15.3	-32.6	21.9*	25.7*	26.3*
COC(=O)c1cc(Cl)ccc1NCC(N)c1ccccc1 (stereo not given)	/	/	/	3.0	/	/	/	/
CC1CCN(c2ccc(NC(=O)c3ccccc3[N+](=O)[O-])cc2)CC1	8.2	-0.2	/	-2.7	-1.5	/	/	/
Cc1ccc(S(=O)(=O)NC2CC(C)(C)NC(C)(C)C2)cc1C	5.5	-0.7	-1.9	4.2	-4.0	19.2*	1.4	5.0
O=C(NNC(=S)Nc1ccc(Br)cc1)c1ccc(N2CCOCC2)c([N+](=O)[O-])c1	45.6	-4.5	-9.6	20.6	31.8	7.2	/	/
CN(C)C(=O)c1ccc(N=Nc2c(O)c3ccccc3[nH]c2=O)cc1	3.8	/	-2.2	3.6	/	-4.6	/	/
COc1ccc(CCNC(=O)Cn2cnc3sc(C)c(-c4ccc(F)cc4)c3c2=O)cc1OC	6.2	-2.2	-0.9	1.5	-12.8	18.9*	2.2	4.7
COc1ccc([C@H]2[C@H](C(=O)C(C)(C)C)N3N=Cc4ccccc4C3[C@]23N=C(c2ccccc2)OC3=O)cc1 (stereo not given in full)	20.9	-0.8	-7.2	3.4	7.3	7.6	/	/
C/C(=C\C(=O)c1ccc(Br)cc1)NNC(=O)c1ccc(O)cc1	42.4	-2.0	4.6	11.5	37.5	-4.8	/	/
Cc1ccc(NC(=O)c2cncc(Br)c2)c([N+](=O)[O-])c1	17.0	-0.2	6.6	-6.8	-7.9	22.7*	3.4	3.6
CCOC(=O)c1c(NC(=O)CCC(=O)O)sc2c1CCCCC2	8.3	-5.9	0.5	16.4	-2.6	19.6*	3.1	9.0
